Data reported in ChEMBL document CHEMBL3124822, “Discovery of a rapidly metabolized, long-acting β(2) adrenergic receptor agonist with a short onset time incorporating a sulfone group suitable for once-daily dosing” (J Med Chem, 2014).

Assays:
Hepatocyte [1] = assay: Drug metabolism in human hepatocytes assessed as metabolite M1 formation at 12.5 uM after 2 hrs by LC-MS/MS analysis; assay type: ADME, cell-based
Summary of the method: (§1)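 Human hepatocytes incubated with substrate at 12.5 μM for 2 h. Products characterized by LC–MS/MS on a C18 column, 5–95% acetonitrile gradient in water with 0.1% formic acid over 8 min. Metabolites numbered by elution order. Abundance is semiquantitative from peak heights (low/medium/high), assuming equal analyte response.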

Cavia porcellus = assay: Bronchodilatory activity in guinea pig assessed as inhibition of histamine-induced bronchoconstriction administered via nebulization 2 mins prior to histamine challenge relative to salmeterol acetate; assay type: functional
Summary of the method: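 Conscious guinea pigs (n = 24 per group) in a whole-body plethysmograph; agonist given by 2 min nebulization before challenge with nebulized histamine (10 mM, 1.3 min). Enhanced pause (PenH) was recorded for 15 min as the index of airway obstruction. Potency was expressed as EC90 by nebulizer concentration and compared with salmeterol acetate.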

[2] = Plasma clearance in Han Wistar rat at 0.25 mg/kg, iv up to 7 hrs by LC-MS/MS analysis; assay type: ADME, organism-based; parameters: dose 0.25 mg/kg, route intravenous
Summary of the method: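 Han Wistar rats dosed 0.25 mg/kg intravenously; plasma sampled at various times up to 7 h postdose. Clearance expressed as percentage of liver blood flow.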

Liver microsome [3] = assay: Clearance in human liver microsomes; assay type: ADME
Summary of the method: (§2)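 Compound incubated with liver microsomes; in vitro metabolic clearance expressed as (mL/min)/g liver.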

[4] = Ratio of drug uptake from blood to plasma in human; assay type: ADME
Summary of the method: (§3)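 In vitro partitioning of the compound into the cellular fraction of rat, dog and human blood, reported as the blood:plasma ratio.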

[5] = target: T1, 5-hydroxytryptamine receptor 1A (Homo sapiens, UniProt P08908); assay: Binding affinity to human 5HT1A receptor
T1 sequence (P08908 whole entry): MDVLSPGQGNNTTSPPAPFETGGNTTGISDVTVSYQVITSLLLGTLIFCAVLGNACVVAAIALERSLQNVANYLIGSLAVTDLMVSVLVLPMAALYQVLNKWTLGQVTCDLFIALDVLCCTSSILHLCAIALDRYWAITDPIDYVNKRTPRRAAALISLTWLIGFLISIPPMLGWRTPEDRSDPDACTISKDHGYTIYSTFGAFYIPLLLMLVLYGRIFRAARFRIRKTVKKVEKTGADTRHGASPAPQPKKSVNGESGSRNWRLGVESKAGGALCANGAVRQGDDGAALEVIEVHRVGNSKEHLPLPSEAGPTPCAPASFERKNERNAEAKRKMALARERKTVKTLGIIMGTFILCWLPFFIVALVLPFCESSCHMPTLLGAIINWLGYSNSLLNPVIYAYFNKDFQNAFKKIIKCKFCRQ

[6] = Ratio of drug uptake from blood to plasma in dog; assay type: ADME, Canis lupus familiaris; summary of the method: as §3
[7] = Plasma protein binding in human; assay type: ADME, cell-free; conditions: read-out: PPB (converted)
[8] = target: Beta-1 adrenergic receptor (Homo sapiens, UniProt P08588); assay: Agonist activity at human beta1 adrenoceptor transfected in CHO cells assessed as cyclic AMP accumulation after 45 mins by fluorescence polarization assay; assay type: cell-based
Cytochrome P450 2C9 = Cytochrome P450 2C9 (Homo sapiens, UniProt P11712); assay: Inhibition of human CYP2C9 expressed in Escherichia coli; assay type: ADME
Summary of the method: (§4)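 Human CYP isoforms expressed in E. coli; IC50 from n = 3. Probe substrates diethoxyfluorescein and 7-benzyloxyquinoline are stated for CYP3A4.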

[9] = Plasma protein binding in dog; assay type: ADME, cell-free, Canis lupus familiaris; conditions: read-out: PPB (converted)
[10] = Binding affinity to guinea pig sigma receptor; parameters: species or system Cavia porcellus
Salmonella typhimurium = assay: Genotoxicity in Salmonella typhimurium by Ames assay; assay type: toxicity, organism-based; conditions: salmonella enterica subsp. enterica serovar typhimurium
Summary of the method: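 Acetate and 4-biphenylsulfonate salts screened in Ames and mouse lymphoma L5178Y assays, with and without a rat liver metabolic activation system.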

Cytochrome P450 3A4 = Cytochrome P450 3A4 (Homo sapiens, UniProt P08684); assay: Inhibition of human CYP3A4 expressed in Escherichia coli using diethoxyfluorescein as substrate; assay type: ADME; summary of the method: as §4
[11] = Ratio of drug uptake from blood to plasma in rat; assay type: ADME; summary of the method: as §3
Liver microsome [12] = assay: Clearance in dog liver microsomes; assay type: ADME, Canis lupus familiaris; summary of the method: as §2
[13] = Oral bioavailability in Han Wistar rat at 2 mg/kg up to 7 hrs by LC-MS/MS analysis; assay type: ADME, organism-based; conditions: in vivo
[14] = Plasma protein binding in guinea pig; assay type: ADME, cell-free, Cavia porcellus; conditions: read-out: PPB (converted)
Hepatocyte [15] = assay: Drug metabolism in human hepatocytes assessed as metabolite M10 formation at 12.5 uM after 2 hrs by LC-MS/MS analysis; assay type: ADME, cell-based; summary of the method: as §1

Chain of Cytochrome P450 2C9 (P11712 whole entry, canonical isoform): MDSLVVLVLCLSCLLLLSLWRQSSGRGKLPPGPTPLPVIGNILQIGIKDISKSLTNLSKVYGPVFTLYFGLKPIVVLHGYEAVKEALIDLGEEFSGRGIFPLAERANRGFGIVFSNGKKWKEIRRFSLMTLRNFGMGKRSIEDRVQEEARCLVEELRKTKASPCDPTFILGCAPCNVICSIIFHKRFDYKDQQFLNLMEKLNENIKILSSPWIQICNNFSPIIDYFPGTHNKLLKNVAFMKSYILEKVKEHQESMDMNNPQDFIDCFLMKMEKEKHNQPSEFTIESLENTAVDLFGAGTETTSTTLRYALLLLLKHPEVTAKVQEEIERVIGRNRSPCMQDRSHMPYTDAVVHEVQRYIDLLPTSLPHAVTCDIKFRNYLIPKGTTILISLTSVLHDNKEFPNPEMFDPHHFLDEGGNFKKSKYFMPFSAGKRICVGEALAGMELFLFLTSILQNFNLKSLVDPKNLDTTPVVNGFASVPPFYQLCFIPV
Chain of Beta-1 adrenergic receptor (P08588 whole entry): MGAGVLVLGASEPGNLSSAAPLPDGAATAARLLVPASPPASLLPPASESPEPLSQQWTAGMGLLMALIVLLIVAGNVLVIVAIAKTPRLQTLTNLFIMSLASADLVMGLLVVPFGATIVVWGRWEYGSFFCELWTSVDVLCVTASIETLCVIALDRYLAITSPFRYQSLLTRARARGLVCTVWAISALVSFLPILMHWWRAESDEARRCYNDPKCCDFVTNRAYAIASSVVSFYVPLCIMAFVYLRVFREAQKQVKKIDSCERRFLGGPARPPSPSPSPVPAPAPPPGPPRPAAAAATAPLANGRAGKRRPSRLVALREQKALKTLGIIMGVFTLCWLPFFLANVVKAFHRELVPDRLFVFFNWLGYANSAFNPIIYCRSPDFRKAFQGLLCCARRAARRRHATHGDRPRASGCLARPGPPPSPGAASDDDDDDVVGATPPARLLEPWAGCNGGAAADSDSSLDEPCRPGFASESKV
Chain of Cytochrome P450 3A4 (P08684 whole entry): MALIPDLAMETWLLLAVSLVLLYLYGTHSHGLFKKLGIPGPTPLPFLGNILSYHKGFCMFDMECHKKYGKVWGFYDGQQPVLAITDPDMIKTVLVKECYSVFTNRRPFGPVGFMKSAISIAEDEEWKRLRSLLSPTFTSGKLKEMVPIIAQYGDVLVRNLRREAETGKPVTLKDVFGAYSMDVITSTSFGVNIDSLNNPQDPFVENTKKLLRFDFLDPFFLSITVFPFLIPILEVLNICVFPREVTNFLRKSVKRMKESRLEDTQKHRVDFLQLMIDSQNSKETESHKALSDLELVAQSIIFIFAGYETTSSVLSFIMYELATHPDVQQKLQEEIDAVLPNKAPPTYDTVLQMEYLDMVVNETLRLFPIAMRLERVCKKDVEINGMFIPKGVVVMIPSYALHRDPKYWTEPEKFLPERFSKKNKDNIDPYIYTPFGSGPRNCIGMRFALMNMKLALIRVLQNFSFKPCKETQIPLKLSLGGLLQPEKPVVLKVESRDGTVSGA

Drug metabolism (Hepatocyte [1]): Active | clearance [2]: 53 mL/min/kg | CLH (Liver microsome [3]): 8 mL/min/g | blood plasma ratio [4]: 0.65 | IC50 [5]: 100 nM | blood plasma ratio [6]: 0.6 | fraction unbound [7]: 0.02 | EC50 [8]: 501 nM | IC50 (Cytochrome P450 2C9): > 10000 nM | fraction unbound [9]: 0.03 | pIC50 [10]: 6.8 | IC50 (Cytochrome P450 3A4): 1600 nM | blood plasma ratio [11]: 1.3 | CLH (Liver microsome [12]): 5 mL/min/g | bioavailability [13]: < 2% | fraction unbound [14]: 0.03 | Drug metabolism (Hepatocyte [15]): Active
SMILES: CC(=O)O.O=S(=O)(c1cccc(CCCCOCCCCCCNC[C@H](O)c2ccc(O)c(CO)c2)c1)C1CCCC1
fold change (FC) (Cavia porcellus): 5 | Activity (Salmonella typhimurium): Non-toxic
